This note sets out measurements from ChEMBL document CHEMBL4359929, “Piperidine and piperazine inhibitors of fatty acid amide hydrolase targeting excitotoxic pathology” (Bioorg Med Chem, 2019).

Data set [1] deals with Cannabinoid receptor 2 (Mus musculus) (UniProt P47936). Briefly: Displacement of [3H]CP55940 from mouse CB2 receptor expressed in HEK293 cells by competition-equilibrium binding analysis. The data set is classed as cell-based. A digest of the protocol:
(§1)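 HEK293 cell membranes expressing mouse or human CB2; competition-equilibrium binding against [3H]CP-55,940.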
Background: In a radioligand displacement assay an active substance lowers the binding of a labelled ligand.

The nature of data set [2]: Stability in mouse plasma assessed as half life. Format: ADME, cell-free. A digest of the protocol: (§2)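 Stability assessed as half-life in human, rat and mouse plasma and gastric fluid, and in human, rat and mouse liver microsomal preparations.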
The species entered for data set [3] is Homo sapiens. Briefly: Selectivity ratio of IC50 for human recombinant His-tagged MGL expressed in Escherichia coli BL21 DE3 cells to IC50 for human recombinant MBP-tagged FAAH expressed in Escherichia coli cells by fluorescence based assay.
Data set [4] addresses Cannabinoid receptor 1 (Rattus norvegicus) (UniProt P20272). Nature of the data set: Displacement of [3H]CP55940 from CB1 receptor in rat brain by competition-equilibrium binding analysis.
Target sequence in this assay (P20272 whole entry, looked up): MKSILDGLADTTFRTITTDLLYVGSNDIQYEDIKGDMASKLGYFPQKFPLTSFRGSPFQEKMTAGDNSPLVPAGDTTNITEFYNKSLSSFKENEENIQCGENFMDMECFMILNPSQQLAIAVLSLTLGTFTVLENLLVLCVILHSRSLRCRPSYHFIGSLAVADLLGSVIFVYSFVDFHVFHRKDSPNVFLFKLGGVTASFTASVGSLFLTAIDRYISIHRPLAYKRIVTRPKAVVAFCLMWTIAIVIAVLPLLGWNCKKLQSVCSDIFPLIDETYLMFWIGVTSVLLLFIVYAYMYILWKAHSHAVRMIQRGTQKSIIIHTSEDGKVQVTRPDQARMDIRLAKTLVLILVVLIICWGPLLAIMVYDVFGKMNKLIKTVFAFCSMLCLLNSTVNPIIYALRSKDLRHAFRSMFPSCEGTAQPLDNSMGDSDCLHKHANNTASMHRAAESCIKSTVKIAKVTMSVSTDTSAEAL
Data set [5] can be described thus: Selectivity ratio of IC50 for human full length ABHD6 expressed in Escherichia coli cells to IC50 for rat recombinant His/GST-tagged FAAH expressed in Escherichia coli cells by fluorescence based assay.
Data set [6] in a line: Stability in human liver microsomes assessed as half life. The data set is classed as ADME, Microsome. A digest of the protocol: as §2
A short description of data set [7]: Stability in rat liver microsomes assessed as half life. Format: ADME, Microsome. A digest of the protocol: as §2
(Microsomes from liver hold many membrane-bound enzymes, among them those of drug oxidation.)

A short description of data set [8]: Selectivity ratio of IC50 for human recombinant His-tagged MGL expressed in Escherichia coli BL21 DE3 cells to IC50 for rat recombinant His/GST-tagged FAAH expressed in Escherichia coli cells by fluorescence based assay.
In data set [9] the target is T1, Fatty-acid amide hydrolase 1 (Rattus norvegicus, UniProt P97612).
T1 sequence (P97612 whole entry): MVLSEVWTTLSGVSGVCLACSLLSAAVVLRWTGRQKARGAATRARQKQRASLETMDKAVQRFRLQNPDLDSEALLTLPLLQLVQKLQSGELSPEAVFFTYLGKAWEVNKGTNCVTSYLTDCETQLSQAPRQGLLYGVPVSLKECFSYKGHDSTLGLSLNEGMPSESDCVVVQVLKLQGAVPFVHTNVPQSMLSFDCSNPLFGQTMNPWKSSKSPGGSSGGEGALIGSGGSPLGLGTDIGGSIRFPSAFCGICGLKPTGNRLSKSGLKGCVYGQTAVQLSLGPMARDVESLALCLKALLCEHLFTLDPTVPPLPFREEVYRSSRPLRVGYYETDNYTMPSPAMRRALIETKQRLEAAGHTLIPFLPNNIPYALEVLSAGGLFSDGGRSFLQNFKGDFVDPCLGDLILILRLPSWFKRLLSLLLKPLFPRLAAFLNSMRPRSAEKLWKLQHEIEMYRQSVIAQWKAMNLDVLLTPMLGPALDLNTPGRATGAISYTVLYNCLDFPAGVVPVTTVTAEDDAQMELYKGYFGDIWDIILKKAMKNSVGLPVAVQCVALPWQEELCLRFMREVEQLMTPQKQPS
Briefly: Inhibition of rat recombinant His/GST-tagged FAAH expressed in Escherichia coli cells using AAMCA as substrate incubated for 15 mins followed by substrate addition and measured after every 20 mins for 4 hrs by fluorescence based assay. A digest of the protocol: (§3)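 Fluorescent enzyme assay in throughput format. Human recombinant FAAH or purified rat FAAH used arachidonoyl 7-amino-4-methylcoumarin amide as substrate; human recombinant MGL was run by a similar fluorometric procedure.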

Data set [10] in a line: Stability in rat plasma assessed as half life. The data set is classed as ADME, cell-free. A digest of the protocol: as §2
Data set [11] is described as follows: Stability in mouse gastric fluid assessed as half life. The data set is classed as ADME, tissue-based, Gastric juice. A digest of the protocol:
as §2

In data set [12] the target is Cannabinoid receptor 2 (Homo sapiens) (UniProt P34972). Nature of the data set: Displacement of [3H]CP55940 from human CB2 receptor expressed in HEK293 cells by competition-equilibrium binding analysis. Format: cell-based. A digest of the protocol:
as §1

In data set [13] the target is Cannabinoid receptor 1 (Rattus norvegicus) (UniProt P20272). Briefly: Displacement of [3H]CP55940 from CB1 receptor in rat brain by competition-equilibrium binding analysis. Format: tissue-based. Summed up: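 Rat brain membranes as CB1 source; competition-equilibrium binding against [3H]CP-55,940.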
Target sequence in this assay (P20272 whole entry): as the sequence (P20272 whole entry, looked up) above
For data set [14], the species on record is Homo sapiens. Briefly: Selectivity ratio of IC50 for human full length ABHD6 expressed in Escherichia coli cells to IC50 for human recombinant MBP-tagged FAAH expressed in Escherichia coli cells by fluorescence based assay.
Data set [15] is described as follows: Stability in rat gastric fluid assessed as half life. Format: ADME, tissue-based, Gastric juice. A digest of the protocol: as §2
Another data set concerns the target T2, Monoglyceride lipase (Homo sapiens, UniProt Q99685).
T2 sequence (Q99685 whole entry): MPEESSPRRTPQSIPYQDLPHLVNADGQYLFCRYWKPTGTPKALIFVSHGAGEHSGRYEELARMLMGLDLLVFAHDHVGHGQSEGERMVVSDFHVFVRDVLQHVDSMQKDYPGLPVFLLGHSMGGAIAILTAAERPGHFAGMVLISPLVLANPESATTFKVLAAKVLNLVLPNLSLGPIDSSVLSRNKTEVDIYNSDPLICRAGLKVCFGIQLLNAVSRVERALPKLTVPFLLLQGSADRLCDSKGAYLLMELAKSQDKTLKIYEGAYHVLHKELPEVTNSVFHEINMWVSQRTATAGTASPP
Briefly: Inhibition of human recombinant His-tagged MGL expressed in Escherichia coli BL21 DE3 cells using AHMMCE as substrate preincubated with enzyme for 15 mins followed by substrate addition and measured after every 15 mins for 3 hrs by fluorescence based assay. A digest of the protocol:
as §3

Data set [16] concerns the target T3, Fatty-acid amide hydrolase 1 (Homo sapiens, UniProt O00519).
T3 sequence (O00519 whole entry): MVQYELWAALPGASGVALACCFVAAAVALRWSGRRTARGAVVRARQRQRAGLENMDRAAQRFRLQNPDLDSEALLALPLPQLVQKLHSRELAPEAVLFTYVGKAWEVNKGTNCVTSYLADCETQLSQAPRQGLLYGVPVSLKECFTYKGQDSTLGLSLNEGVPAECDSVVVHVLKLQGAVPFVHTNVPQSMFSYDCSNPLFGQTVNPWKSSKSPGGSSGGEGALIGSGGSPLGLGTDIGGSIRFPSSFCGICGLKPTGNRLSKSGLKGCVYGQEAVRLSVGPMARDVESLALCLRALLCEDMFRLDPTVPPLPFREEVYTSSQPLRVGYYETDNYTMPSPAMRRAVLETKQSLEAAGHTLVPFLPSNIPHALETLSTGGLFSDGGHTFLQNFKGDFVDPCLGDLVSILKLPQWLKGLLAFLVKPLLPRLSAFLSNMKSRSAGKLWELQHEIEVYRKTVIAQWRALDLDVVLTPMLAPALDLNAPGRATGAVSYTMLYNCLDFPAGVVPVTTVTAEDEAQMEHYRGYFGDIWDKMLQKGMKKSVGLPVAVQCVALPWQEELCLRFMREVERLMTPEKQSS
Nature of the data set: Inhibition of human recombinant MBP-tagged FAAH expressed in Escherichia coli cells using AAMCA as substrate incubated for 15 mins followed by substrate addition and measured after every 20 mins for 4 hrs by fluorescence based assay. Summed up: as §3

The nature of data set [17]: Stability in human plasma assessed as half life. Format: ADME, cell-free. A digest of the protocol: as §2
Data set [18] in a line: Stability in human gastric fluid assessed as half life. Format: ADME, tissue-based, Gastric juice. Summed up: as §2
Data set [19] in a line: Stability in mouse liver microsomes assessed as half life. Format: ADME, Microsome. A digest of the protocol: as §2

Molecules are shown by their SMILES. Calls of active or inactive are those of the source. A value given as a limit tells only on which side of the number the result lay.

Chain of Cannabinoid receptor 2 (Mus musculus) (P47936 whole entry): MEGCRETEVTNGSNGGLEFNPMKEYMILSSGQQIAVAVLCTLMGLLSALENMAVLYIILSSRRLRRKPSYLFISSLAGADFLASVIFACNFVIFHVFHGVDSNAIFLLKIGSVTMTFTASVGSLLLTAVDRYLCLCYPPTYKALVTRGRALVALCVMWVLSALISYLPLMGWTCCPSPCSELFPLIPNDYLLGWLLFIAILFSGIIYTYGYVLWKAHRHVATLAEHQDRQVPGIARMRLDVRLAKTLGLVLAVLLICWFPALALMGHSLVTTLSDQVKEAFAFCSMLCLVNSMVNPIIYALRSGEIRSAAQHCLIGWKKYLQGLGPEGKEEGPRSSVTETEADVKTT
Chain of Cannabinoid receptor 2 (Homo sapiens) (P34972 whole entry): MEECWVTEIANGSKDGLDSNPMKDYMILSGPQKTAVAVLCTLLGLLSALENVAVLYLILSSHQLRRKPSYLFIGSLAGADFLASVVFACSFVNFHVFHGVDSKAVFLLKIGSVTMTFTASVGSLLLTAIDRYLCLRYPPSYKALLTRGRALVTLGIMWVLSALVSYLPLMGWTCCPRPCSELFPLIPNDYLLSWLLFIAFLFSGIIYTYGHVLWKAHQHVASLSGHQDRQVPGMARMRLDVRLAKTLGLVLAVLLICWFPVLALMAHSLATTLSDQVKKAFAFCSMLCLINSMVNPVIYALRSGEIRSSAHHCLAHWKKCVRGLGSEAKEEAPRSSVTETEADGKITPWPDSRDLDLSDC

Consider `C[C@@H]1CN(c2ccccc2)CCN1C(=O)Oc1cccc(N2CCS(=O)(=O)CC2)c1`, for which the result in data set [1], in data set [4], in data set [12] and in [13] was inactive. The half-life in data set [2] was greater than 60 min; in [6], 15 to 25 min; in data set [7] it was 15 to 25 min; in [10] it was greater than 60 min; in data set [11], greater than 60 min; in [15], greater than 60 min. Besides, the half-life in data set [17] is greater than 60 min; in [18] it was greater than 60 min; in [19], 15 to 25 min. Also, the Ratio IC50 (in the data set listed under Homo sapiens [3]; in data set [5]; in data set [8]; in the data set listed under Homo sapiens [14]) was greater than 1000 in each case. For the same compound, the IC50 in [9] is 5.7 nM; at Monoglyceride lipase, greater than 1000 nM; in data set [16], 17.7 nM.
Turning to `O=C(Oc1cccc(N2CCS(=O)(=O)CC2)c1)N1CCN(Cc2cccc(Oc3ccccc3)c2)CC1`, the result in data set [1], in data set [4], in data set [12] and in [13] was inactive. For the same compound, the half-life in data set [2] was greater than 60 min; in data set [6], 15 to 25 min; in data set [7], 15 to 25 min; in data set [10] it was greater than 60 min; in data set [11] it was greater than 60 min; in data set [15], greater than 60 min. In addition, the half-life in [17] was greater than 60 min; in [18], greater than 60 min; in data set [19], 15 to 25 min. For the same compound, the Ratio IC50 (in the data set filed under Homo sapiens [3]; in [5]; in data set [8]; in the data set listed under Homo sapiens [14]) was greater than 1000 in each case. In addition, the IC50 was 2.2 nM in [9], greater than 1000 nM on Monoglyceride lipase and 2.3 nM in [16].
On to `O=C(Oc1cccc(N2CCS(=O)(=O)CC2)c1)N1CCN(Cc2cccc(-c3ccccc3)c2)CC1`, for which the outcome in [1], in data set [4], in data set [12] and in data set [13] was inactive. In addition, the half-life in data set [2] is greater than 60 min; in data set [6], 15 to 25 min; in data set [7], 15 to 25 min; in data set [10], greater than 60 min; in [11], greater than 60 min; in data set [15] it was greater than 60 min. Besides, the half-life in data set [17] is greater than 60 min; in data set [18], greater than 60 min; in [19], 15 to 25 min. For the same compound, the Ratio IC50 (in the data set listed under Homo sapiens [3]; in data set [5]; in data set [8]; in the data set filed under Homo sapiens [14]) was greater than 1000 throughout. The IC50 in data set [9] is 2.1 nM; at Monoglyceride lipase it was greater than 1000 nM; in [16] it was 1.9 nM.
On to `O=C(Oc1cccc(N2CCS(=O)(=O)CC2)c1)N1CCC(c2ccccc2)CC1`, for which the result in data set [1], in data set [4], in [12] and in data set [13] was inactive. The half-life in data set [2] was greater than 60 min; in [6], 15 to 25 min; in [7], 15 to 25 min; in data set [10] it was greater than 60 min; in data set [11], greater than 60 min; in data set [15], greater than 60 min. Further, the half-life is greater than 60 min in [17], greater than 60 min in data set [18] and 15 to 25 min in [19]. Besides, the Ratio IC50 (in the data set filed under Homo sapiens [3]; in data set [5]; in data set [8]; in the data set listed under Homo sapiens [14]) was greater than 1000 each time. Further, the IC50 in [9] is 6 nM; at Monoglyceride lipase it was greater than 1000 nM; in [16], 8 nM.

In general, half-life refers to the time needed for the level to fall by half in the phase considered. As usually defined, the IC50 is the concentration that gives 50% inhibition.
